Experimental findings from ChEMBL document CHEMBL2010791, “3-Phenyl-5-isothiazole carboxamides with potent mGluR1 antagonist activity” (Bioorg Med Chem Lett, 2012) are described below.

The IC50 is the concentration that inhibits the measured activity by half. The term Tmax denotes the time at which the peak concentration occurs. In general, Cmax refers to the maximum level reached in the sampled fluid or tissue. As a reminder, the AUC(0-t) is the area under the concentration-time curve up to a stated or last time point. A lower AUC(0-t) goes with less exposure. One may read the bioavailability as dose-corrected exposure relative to a reference, in per cent. Low readings indicate poor availability, high ones good availability. The ED50 is the dose that gives a 50% effect, or the effect in half of the subjects.

Active and inactive are the calls of the source. No cut-off for these calls is given here. Some results are limits rather than exact numbers.

Series [1] deals with Metabotropic glutamate receptor 1 (Homo sapiens, UniProt Q13255). Kind of series: Allosteric antagonist activity at human recombinant mGluR1 expressed in AV12 cells assessed as intracellular calcium concentration using Fluo-3 dye by FLIPR assay. It counts as functional, cell-based. Put shortly:
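Intracellular calcium read with Fluo-3 on a 96-channel FLIPR; peak fluorescence to glutamate at its EC90 with and without compound. Inhibition expressed as percent of assay window (EC90 glutamate response minus buffer); IC50 from 4-parameter logistic fit.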

Series [2] concerns the target Metabotropic glutamate receptor 5 (Homo sapiens, UniProt P41594). In words: Antagonist activity at human mGluR5. It is filed as functional.
For series [3], the target named is Metabotropic glutamate receptor 3 (Homo sapiens) (UniProt Q14832). In words: Antagonist activity at mGluR3. It is filed as functional.
Chain of Metabotropic glutamate receptor 3 (Homo sapiens) (Q14832 23-879 limits assumed): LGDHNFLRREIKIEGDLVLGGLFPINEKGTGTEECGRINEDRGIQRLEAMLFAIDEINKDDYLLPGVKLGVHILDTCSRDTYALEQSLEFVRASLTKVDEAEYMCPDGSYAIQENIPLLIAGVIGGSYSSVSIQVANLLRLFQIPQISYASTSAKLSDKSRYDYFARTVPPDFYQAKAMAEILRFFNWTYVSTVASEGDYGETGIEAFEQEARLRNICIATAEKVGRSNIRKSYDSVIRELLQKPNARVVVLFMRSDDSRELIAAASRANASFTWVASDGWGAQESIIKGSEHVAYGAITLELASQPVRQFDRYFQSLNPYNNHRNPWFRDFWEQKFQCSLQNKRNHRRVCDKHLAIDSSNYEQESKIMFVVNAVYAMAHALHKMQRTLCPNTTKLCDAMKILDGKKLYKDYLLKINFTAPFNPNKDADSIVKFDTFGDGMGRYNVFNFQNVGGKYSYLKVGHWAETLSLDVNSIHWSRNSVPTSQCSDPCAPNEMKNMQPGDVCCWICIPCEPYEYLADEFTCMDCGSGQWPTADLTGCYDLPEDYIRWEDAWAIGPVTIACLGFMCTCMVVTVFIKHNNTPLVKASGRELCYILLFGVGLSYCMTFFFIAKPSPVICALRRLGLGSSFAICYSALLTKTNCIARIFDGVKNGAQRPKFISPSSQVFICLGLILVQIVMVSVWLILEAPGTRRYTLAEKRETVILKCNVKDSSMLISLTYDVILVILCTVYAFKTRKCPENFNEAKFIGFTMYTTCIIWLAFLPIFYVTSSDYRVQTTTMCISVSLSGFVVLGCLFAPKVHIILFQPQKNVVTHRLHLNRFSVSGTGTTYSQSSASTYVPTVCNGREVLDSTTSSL
Series [4] concerns the target Metabotropic glutamate receptor 4 (Homo sapiens) (UniProt Q14833). In words: Antagonist activity at mGluR4. It counts as functional.
Series [5] addresses Metabotropic glutamate receptor 7 (Homo sapiens) (UniProt Q14831). In words: Antagonist activity at mGluR7. It counts as functional.
Series [6] addresses Metabotropic glutamate receptor 8 (Homo sapiens) (UniProt O00222). Kind of series: Antagonist activity at mGluR8. It is filed as functional.
The subject of series [7] is Rattus norvegicus. In words: Analgesic activity in po dosed fasted Harlan Sprague-Dawley rat assessed as inhibition of formalin-induced paw-licking behaviour in late phase administered 1 hr before formalin challenge measured after 11 to 40 mins. It is filed as functional. Put shortly: (§1)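 Fasted male Sprague Dawley rats dosed orally (1, 3, 10, 30, 60 mg/kg, n = 8 per group) 1 h before intraplantar injection of 50 µl 5% formalin into right hindpaw. Paw-licking events counted 0–5 min (early) and 11–40 min (late); compared with vehicle, p<0.05.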

Series [8] has as its system Rattus norvegicus. In words: Analgesic activity in fasted Harlan Sprague-Dawley rat assessed as inhibition of formalin-induced paw-licking behaviour in late phase at 3 to 60 mg/kg, po administered 1 hr before formalin challenge measured after 11 to 40 mins. It is filed as functional, organism-based. Put shortly: as §1
Series [9] addresses Metabotropic glutamate receptor 1 (Rattus norvegicus, UniProt P23385). Kind of series: Antagonist activity at rat mGluR1. It counts as functional.
Series [10] in a line: Tmax in Sprague-Dawley rat at 10 mg/kg, po. It is filed as ADME, organism-based. Set-up: dose 10 mg/kg, route oral. The following applies: in vivo. The procedure, abridged: (§2)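 Sprague Dawley rats dosed 3 mg/kg IV (solution in 25 mmol/L phosphate buffer pH 3 with 5% solutol HS15 and 5% pharmasolve) and 10 mg/kg orally (suspension in 1% methylcellulose A400 plus 0.1% antifoam); plasma levels measured over 24 h to derive PK parameters.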

Series [11] can be described thus: Cmax in Sprague-Dawley rat at 10 mg/kg, po. It is filed as ADME, organism-based. Set-up: dose 10 mg/kg, route oral. The note with it: in vivo. Put shortly:
as §2

The nature of series [12]: AUC (0 to 24 hrs) in Sprague-Dawley rat at 10 mg/kg, po. It is filed as ADME, organism-based. Set-up: time < 24 hr, dose 10 mg/kg, route oral. The note with it: plasma. Put shortly:
as §2

Series [13] is described as follows: Elimination half life in Sprague-Dawley rat at 3 mg/kg, iv. It counts as ADME, organism-based. More on the design: dose 3 mg/kg, route intravenous. The following applies: in vivo, read-out: beta t1/2 (converted). Put shortly:
as §2

Series [14] can be described thus: Elimination half life in Sprague-Dawley rat at 10 mg/kg, po. It counts as ADME, organism-based. More on the design: dose 10 mg/kg, route oral. The following applies: in vivo, read-out: beta t1/2 (converted). Put shortly:
as §2

A short description of series [15]: Clearance in Sprague-Dawley rat at 3 mg/kg, iv and at 10 mg/kg, po. It is filed as ADME, organism-based. The following applies: in vivo. The procedure, abridged: as §2
Series [16] can be described thus: Volume of distribution in Sprague-Dawley rat at 3 mg/kg, iv and at 10 mg/kg, po. It counts as ADME, organism-based. The following applies: in vivo. Put shortly:
as §2

A short description of series [17]: Oral bioavailability in Sprague-Dawley rat at 10 mg/kg. It counts as ADME, organism-based. The following applies: in vivo. Put shortly: as §2
Series [18] is described as follows: Ratio of drug level in brain to plasma in Sprague-Dawley rat. It is filed as ADME. The note with it: read-out: BPR. Put shortly:
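Rats dosed as in the plasma PK study; brain concentration profiles measured alongside plasma and the brain/plasma ratio taken.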

In series [19] the test system is Rattus norvegicus. In words: Ex vivo receptor occupancy of mGluR1 in po dosed fasted Sprague-Dawley rat assessed as ratio of drug level in cerebellum to frontal cortex after 20 mins. It is filed as functional. The procedure, abridged:
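Fasted Sprague Dawley rats dosed orally (0.3–60 mg/kg; vehicle 1% methyl cellulose), then 1 h later given a 30 µg/kg IV bolus of a competing mGluR1 antagonist tracer. Killed 20 min later; cerebellum and frontal cortex levels measured by mass spectrometry. Occupancy by ratio method (cerebellum normalized to cortex), n = 4 per dose (n = 3 at 10 mg/kg).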

Series [20] has as its system Rattus norvegicus. Kind of series: Toxicity in fasted Sprague-Dawley rat assessed as deffects in motor impairment at 60 mg/kg, po measured up to 4 hrs by rotorod test. The note with it: in vivo. It counts as organism-based. More on the design: dose 60 mg/kg, route oral. Put shortly:
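Fasted male Sprague Dawley rats given 60 mg/kg orally or vehicle (n = 8 per group); time on rotorod recorded at 1, 2, 3 and 4 h post-dose after training to 40 s baseline.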
On the technique in general: In the rotarod test animals must keep their balance on a rotating rod.

Chain of Metabotropic glutamate receptor 5 (P41594 whole entry): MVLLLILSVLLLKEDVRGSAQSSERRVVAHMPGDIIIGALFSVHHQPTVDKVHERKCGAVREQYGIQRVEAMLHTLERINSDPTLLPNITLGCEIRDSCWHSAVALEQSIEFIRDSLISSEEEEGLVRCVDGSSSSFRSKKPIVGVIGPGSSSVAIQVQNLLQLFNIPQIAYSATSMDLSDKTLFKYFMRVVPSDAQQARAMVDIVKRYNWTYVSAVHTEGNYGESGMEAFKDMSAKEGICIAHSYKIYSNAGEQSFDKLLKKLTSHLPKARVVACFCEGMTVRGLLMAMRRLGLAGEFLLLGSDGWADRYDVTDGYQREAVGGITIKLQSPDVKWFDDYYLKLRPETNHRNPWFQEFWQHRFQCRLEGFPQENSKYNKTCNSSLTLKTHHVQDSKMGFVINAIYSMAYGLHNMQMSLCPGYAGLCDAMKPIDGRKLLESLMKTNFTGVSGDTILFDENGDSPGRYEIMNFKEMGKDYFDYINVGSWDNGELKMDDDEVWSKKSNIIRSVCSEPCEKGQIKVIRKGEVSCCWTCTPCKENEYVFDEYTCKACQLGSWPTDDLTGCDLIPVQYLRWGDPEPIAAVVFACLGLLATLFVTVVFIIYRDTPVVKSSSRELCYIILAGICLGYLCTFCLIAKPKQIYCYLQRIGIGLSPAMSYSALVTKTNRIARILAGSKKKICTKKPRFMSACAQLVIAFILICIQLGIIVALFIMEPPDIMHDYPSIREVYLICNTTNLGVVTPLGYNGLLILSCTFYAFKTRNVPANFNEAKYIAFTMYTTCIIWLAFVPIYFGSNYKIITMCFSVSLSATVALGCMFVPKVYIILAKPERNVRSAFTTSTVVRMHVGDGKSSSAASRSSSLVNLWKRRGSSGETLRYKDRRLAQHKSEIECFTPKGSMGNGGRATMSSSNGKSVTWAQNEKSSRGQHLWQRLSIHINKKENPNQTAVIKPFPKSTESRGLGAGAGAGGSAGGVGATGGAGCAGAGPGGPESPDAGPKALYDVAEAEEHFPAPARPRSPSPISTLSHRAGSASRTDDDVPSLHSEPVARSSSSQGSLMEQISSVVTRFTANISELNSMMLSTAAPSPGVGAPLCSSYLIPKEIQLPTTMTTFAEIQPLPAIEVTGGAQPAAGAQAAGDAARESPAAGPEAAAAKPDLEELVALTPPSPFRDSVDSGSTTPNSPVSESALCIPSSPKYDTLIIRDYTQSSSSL
Chain of Metabotropic glutamate receptor 1 (Homo sapiens, UniProt Q13255) (Q13255 whole entry): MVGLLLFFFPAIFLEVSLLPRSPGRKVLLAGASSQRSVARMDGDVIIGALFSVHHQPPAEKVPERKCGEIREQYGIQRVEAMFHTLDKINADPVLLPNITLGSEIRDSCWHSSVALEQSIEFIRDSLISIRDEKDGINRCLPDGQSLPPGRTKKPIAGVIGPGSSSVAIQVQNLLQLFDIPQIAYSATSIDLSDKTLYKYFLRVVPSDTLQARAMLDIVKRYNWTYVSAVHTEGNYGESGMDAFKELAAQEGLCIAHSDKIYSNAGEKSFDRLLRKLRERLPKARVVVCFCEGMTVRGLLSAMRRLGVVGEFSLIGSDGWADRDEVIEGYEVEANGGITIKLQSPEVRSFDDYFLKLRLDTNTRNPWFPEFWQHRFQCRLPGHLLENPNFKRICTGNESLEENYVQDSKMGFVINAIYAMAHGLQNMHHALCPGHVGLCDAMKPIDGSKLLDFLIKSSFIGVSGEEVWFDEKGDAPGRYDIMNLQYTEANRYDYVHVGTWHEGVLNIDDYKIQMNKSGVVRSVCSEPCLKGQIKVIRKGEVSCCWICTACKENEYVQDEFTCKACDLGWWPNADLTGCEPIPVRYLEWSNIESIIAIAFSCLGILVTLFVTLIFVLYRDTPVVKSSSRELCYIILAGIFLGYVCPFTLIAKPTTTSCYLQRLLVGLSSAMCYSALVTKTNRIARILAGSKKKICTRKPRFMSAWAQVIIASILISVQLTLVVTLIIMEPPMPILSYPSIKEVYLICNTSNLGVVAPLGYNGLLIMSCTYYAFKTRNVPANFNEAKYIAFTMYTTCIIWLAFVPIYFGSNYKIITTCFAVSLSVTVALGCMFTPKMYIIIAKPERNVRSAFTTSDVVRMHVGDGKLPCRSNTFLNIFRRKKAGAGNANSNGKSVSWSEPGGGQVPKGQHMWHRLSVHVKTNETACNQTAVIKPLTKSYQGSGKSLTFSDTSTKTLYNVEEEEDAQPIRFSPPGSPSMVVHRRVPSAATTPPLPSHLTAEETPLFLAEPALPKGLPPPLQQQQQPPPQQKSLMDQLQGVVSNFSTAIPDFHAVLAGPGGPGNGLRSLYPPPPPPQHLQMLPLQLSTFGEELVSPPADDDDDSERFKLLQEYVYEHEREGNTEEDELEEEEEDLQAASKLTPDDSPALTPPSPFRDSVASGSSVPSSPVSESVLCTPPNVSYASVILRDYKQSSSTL
Chain of Metabotropic glutamate receptor 7 (Homo sapiens) (Q14831 whole entry): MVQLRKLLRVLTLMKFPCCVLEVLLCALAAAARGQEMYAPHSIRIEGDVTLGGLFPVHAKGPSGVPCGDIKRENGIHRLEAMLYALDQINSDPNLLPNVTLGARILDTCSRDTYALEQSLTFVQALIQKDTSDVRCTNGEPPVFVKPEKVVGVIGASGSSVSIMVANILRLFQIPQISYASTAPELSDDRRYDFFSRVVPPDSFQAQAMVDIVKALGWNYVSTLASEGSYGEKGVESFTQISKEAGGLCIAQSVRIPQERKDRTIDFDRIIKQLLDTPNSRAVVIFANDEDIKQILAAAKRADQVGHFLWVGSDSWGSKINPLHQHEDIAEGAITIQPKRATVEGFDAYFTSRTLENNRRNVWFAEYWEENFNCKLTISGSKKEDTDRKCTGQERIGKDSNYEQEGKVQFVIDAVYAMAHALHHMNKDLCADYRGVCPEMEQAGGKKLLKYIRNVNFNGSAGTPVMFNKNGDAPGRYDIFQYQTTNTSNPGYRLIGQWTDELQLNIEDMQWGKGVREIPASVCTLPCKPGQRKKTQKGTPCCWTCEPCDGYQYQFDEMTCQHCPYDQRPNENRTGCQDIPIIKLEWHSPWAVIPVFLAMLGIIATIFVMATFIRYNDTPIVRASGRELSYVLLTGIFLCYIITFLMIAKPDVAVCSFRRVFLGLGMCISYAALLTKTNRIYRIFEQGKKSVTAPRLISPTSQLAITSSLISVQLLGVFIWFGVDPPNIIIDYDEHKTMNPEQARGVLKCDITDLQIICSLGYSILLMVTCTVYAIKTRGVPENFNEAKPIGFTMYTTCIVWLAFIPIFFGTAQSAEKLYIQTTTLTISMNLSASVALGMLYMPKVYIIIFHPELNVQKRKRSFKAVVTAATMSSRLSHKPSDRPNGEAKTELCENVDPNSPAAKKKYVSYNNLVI
Chain of Metabotropic glutamate receptor 4 (Homo sapiens) (Q14833 whole entry): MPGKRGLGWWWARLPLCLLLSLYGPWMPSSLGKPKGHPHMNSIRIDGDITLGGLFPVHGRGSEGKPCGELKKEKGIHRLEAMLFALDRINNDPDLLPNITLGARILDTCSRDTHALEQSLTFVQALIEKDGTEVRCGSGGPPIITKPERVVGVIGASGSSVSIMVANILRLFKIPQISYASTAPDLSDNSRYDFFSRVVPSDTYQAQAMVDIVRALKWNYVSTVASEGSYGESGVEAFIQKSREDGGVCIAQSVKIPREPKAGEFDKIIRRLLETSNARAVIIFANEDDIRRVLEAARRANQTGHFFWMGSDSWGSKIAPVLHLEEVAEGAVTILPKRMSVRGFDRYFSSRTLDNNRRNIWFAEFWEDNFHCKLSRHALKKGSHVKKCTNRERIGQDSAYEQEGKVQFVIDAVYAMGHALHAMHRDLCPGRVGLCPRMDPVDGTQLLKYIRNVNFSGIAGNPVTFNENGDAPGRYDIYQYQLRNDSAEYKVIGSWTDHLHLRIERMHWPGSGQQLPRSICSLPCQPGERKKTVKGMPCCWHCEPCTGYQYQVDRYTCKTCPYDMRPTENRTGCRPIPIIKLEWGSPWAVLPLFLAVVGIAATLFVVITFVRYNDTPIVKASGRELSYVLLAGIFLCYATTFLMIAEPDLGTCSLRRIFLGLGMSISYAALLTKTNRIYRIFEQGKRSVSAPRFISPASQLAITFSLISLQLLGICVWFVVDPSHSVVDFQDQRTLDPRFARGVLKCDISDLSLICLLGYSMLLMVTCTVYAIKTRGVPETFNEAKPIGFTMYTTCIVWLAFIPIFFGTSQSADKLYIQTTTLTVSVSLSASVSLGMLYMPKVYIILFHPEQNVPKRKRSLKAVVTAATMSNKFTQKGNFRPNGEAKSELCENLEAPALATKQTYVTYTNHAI

`Cc1c(-c2ccccc2)nsc1NC(=O)[C@@H]1C[C@H]1C`: the IC50 in series [1] is 65 nM; in [2], over 12500 nM.
As for `COc1ccc(-c2nsc(NC(=O)[C@H]3C[C@@H]3C)c2C)cc1`, the IC50 in [1] worked out at 110 nM.
In the case of `Cc1c(-c2ccc(C(C)(F)F)cc2)nsc1NC(=O)[C@@H]1C[C@H]1C`, the IC50 in [1] is 67 nM; in [2] it was over 12500 nM.
For `COc1ccc(-c2nsc(NC(=O)[C@@H]3C[C@H]3C)c2C)cc1` [listing 1 of 2 here], the result in series [3], in series [4], in [5] and in series [6] was inactive. The Activity result in [7] was “Dose-dependent effect”. The outcome in series [8] was Active.
With `Cc1c(-c2ccc(F)cc2)nsc1NC(=O)[C@@H]1C[C@H]1C`, the IC50 in series [1] is 100 nM; in [2], over 12500 nM.
In the same order, the values of `COc1ccc(-c2nsc(NC(=O)[C@@H]3C[C@H]3C)c2C)cc1F` are 7 nM and 159 nM.
The corresponding values for `Cc1c(-c2ccc(O)cc2)nsc1NC(=O)[C@@H]1C[C@H]1C` are 138 nM and over 12500 nM.
In the same order, the values of `Cc1c(-c2ccc(Br)cc2)nsc1NC(=O)[C@@H]1C[C@H]1C` are 7 nM and 730 nM.
In the case of `Cc1c(-c2ccc(Cl)c(Cl)c2)nsc1NC(=O)[C@@H]1C[C@H]1C`, the IC50 in series [1] stood at 39 nM; in series [2] it was 6650 nM.
In the same order, the values of `Cc1c(-c2ccc(Cl)cc2)nsc1NC(=O)[C@@H]1C[C@H]1C` are 9 nM and 1220 nM.
Take `COc1ccc(-c2nsc(NC(=O)[C@@H]3C[C@H]3C)c2C)cc1` [listing 2 of 2 here]: the IC50 came out at 9 nM in series [1], 158 nM in [2] and 0.9 nM in [9]. In addition, the Tmax in series [10] was determined as 1 h. In addition, in series [11], the Cmax amounted to 1050 ng/mL. This compound had an AUC(0-t) at 24 h in series [12] of 3240 ng·h/mL. In addition, the half-life in series [13] was 0.41 h; in series [14] it was 1.24 h. In [15], this compound displayed a clearance of 35.9 mL/min/kg. In addition, the Vd in series [16] was determined as 1.27 L/kg. In addition, the bioavailability in series [17] came out at 55.5%. The Kp in series [18] was 0.2. The values for the 50% effective dose (ED50) in [19] and in series [7] were 3.7 mg/kg and 7 mg/kg, respectively. The Activity entry in series [20] is given as “Non-toxic”.
For the compound `COc1ccc(-c2nsc(NC(=O)[C@@H]3C[C@H]3C)c2C)cc1` (racemic), the IC50 in series [1] worked out at 32 nM.
`CCOc1ccc(-c2nsc(NC(=O)[C@@H]3C[C@H]3C)c2C)cc1`: the results for the half-maximal inhibitory concentration (IC50) in [1] and in [2] were 92 nM and 19 nM, respectively.
